Results from ChEMBL document CHEMBL1140162, “3-amino-7-phthalazinylbenzoisoxazoles as a novel class of potent, selective, and orally available inhibitors of p38alpha mitogen-activated protein kinase” (J Med Chem, 2008).
Values belong to the compound of their own block, whether it stands above or below them.

What was measured:
[1] = target: T1, Mitogen-activated protein kinase 14 (Homo sapiens, UniProt Q16539); experiment: Inhibition of human recombinant GST-tagged p38alphaMAPK-induced ATF2 phosphorylation
T1 sequence (Q16539 whole entry): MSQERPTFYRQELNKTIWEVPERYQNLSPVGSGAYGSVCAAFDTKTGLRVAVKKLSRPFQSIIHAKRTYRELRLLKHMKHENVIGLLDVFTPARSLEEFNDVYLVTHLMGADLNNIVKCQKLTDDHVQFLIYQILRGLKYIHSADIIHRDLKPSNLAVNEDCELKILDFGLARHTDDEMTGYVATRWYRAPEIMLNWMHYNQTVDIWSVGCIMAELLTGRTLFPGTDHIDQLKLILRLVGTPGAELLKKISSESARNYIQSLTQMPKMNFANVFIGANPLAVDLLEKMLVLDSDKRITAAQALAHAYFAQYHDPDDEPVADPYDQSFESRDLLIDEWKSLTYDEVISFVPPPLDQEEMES

[2] = test system: Blood; experiment: Inhibition of TNF-induced IL8 production in human whole blood; assay type: functional, tissue-based
[3] = target: Cytochrome P450 3A4 (Homo sapiens, UniProt P08684); experiment: Inhibition of CYP3A4 in human liver microsomes; assay type: ADME, Microsome
Chain of Cytochrome P450 3A4 (P08684 whole entry): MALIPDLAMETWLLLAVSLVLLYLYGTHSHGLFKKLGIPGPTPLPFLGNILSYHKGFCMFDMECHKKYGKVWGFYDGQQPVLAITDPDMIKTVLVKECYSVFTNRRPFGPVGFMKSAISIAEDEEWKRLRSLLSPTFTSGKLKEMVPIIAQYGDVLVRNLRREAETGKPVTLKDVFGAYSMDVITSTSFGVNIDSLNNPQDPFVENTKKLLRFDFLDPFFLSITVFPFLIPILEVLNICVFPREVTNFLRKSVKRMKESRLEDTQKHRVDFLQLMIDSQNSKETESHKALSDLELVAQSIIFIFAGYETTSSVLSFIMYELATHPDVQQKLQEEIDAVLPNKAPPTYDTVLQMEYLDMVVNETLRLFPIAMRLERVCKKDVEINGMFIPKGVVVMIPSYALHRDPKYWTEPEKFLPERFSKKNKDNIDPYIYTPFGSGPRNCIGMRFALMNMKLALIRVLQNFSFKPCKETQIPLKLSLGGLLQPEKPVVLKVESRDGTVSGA

[4] = target: Cytochrome P450 2D6 (Homo sapiens, UniProt P10635); experiment: Inhibition of CYP2D6; assay type: ADME
Chain of Cytochrome P450 2D6 (P10635 whole entry): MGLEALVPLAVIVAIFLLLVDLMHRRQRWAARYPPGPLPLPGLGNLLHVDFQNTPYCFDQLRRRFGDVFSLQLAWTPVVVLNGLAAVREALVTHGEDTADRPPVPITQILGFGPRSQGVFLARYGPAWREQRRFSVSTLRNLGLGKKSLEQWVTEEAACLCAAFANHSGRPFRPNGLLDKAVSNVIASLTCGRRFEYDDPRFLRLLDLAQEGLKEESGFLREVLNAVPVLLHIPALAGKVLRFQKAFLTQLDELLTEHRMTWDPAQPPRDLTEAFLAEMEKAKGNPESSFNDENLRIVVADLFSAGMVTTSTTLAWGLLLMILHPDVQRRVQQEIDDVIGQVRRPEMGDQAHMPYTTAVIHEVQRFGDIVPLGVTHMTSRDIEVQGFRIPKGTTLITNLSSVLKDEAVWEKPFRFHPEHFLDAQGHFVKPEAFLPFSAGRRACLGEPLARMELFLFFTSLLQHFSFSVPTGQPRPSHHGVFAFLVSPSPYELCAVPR

[5] = test system: THP-1; experiment: Inhibition of LPS-induced TNFalpha production in human THP1 cells after 3 hrs; assay type: functional, cell-based; conditions: THP-1, 3 h
[6] = test system: Rattus norvegicus; experiment: Cmax in Sprague-Dawley rat at 10 mg/kg, po; assay type: ADME, organism-based; set-up: dose 10 mg/kg, route oral; conditions: in vivo
Outline: (§1)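 Sprague-Dawley rats dosed orally at 10 mg/kg as a solution in 1% Tween-80 in OralPlus (pH 2.2); bioavailability derived against 2 mg/kg iv dosing.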

[7] = target: T2, Mitogen-activated protein kinase 11 (Homo sapiens, UniProt Q15759); experiment: Inhibition of human recombinant GST-tagged p38beta-induced ATF2 phosphorylation
T2 sequence (Q15759 whole entry): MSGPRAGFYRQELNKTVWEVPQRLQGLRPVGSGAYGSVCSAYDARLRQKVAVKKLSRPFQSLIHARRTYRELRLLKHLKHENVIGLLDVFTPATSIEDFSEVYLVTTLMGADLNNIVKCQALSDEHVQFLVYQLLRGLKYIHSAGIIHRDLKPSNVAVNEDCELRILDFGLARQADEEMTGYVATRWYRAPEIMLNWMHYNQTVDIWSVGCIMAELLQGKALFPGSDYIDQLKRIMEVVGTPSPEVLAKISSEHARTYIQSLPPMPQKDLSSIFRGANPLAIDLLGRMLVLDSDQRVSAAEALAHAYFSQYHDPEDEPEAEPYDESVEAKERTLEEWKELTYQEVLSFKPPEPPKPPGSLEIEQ

[8] = target: T3, Nuclear receptor subfamily 1 group I member 2 (Homo sapiens, UniProt O75469); experiment: Activation of human PXR
T3 sequence (O75469 whole entry): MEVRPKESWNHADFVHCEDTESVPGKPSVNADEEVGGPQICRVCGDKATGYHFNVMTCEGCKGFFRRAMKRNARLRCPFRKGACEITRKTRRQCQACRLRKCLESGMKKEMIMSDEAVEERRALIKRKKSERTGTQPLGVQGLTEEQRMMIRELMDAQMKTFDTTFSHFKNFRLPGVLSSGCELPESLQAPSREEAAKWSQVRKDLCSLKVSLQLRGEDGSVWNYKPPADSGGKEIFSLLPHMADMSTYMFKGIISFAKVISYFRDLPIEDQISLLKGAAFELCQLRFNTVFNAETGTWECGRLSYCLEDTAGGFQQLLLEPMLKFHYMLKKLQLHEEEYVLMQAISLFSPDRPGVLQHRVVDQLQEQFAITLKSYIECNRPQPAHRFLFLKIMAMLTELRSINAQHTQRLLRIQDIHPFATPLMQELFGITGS

[9] = test system: Rattus norvegicus; experiment: Cmax in po dosed collagen-induced arthritis Lewis rat model; assay type: ADME, organism-based; set-up: route oral; conditions: in vivo
Outline: (§2)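 Lewis rats immunized intradermally with porcine type II collagen in incomplete Freund's adjuvant; dosing oral, once daily for 7 days from disease onset (days 10-12), vehicle 1% Tween-80 in Oraplus pH 2.2, doses 0.03-3.0 mg/kg. Paw diameter measured daily days 0-7; area under swelling curve used for percent inhibition versus vehicle; n = 8 rats/group. Exposure values interpolated.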

[10] = target: T4, Platelet-derived growth factor receptor beta (Homo sapiens, UniProt P09619); experiment: Inhibition of PDGFRbeta
T4 sequence (P09619 whole entry): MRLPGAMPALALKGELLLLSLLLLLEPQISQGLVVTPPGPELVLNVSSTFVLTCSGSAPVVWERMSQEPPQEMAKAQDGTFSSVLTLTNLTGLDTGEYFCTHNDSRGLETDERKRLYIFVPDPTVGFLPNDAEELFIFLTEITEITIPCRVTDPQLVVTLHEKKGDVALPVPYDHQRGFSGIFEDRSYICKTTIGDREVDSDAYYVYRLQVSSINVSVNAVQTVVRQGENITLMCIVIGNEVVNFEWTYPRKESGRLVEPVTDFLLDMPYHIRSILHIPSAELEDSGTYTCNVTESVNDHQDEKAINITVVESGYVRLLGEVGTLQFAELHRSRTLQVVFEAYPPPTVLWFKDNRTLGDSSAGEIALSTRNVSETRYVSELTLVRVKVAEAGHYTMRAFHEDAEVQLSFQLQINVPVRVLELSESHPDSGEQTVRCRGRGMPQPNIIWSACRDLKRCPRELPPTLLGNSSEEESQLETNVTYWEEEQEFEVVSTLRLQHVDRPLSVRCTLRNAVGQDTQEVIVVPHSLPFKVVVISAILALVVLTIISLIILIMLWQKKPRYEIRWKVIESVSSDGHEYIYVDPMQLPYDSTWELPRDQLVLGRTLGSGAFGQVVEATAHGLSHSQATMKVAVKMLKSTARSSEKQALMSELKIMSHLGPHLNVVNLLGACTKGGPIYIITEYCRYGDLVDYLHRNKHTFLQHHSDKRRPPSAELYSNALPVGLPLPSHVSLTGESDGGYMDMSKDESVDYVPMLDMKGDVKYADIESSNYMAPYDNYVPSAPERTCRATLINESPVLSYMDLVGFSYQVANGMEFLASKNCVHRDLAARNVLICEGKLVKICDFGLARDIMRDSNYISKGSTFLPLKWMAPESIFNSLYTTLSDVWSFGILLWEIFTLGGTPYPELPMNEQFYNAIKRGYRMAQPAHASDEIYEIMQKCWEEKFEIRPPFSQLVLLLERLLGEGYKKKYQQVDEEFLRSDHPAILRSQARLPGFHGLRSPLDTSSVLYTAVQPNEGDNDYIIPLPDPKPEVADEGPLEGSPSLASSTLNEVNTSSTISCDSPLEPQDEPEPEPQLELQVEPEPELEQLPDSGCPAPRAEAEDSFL

[11] = test system: Rattus norvegicus; experiment: Oral bioavailability in Sprague-Dawley rat at 10 mg/kg; assay type: ADME, organism-based; conditions: in vivo; outline: as §1
[12] = target: T2, Mitogen-activated protein kinase 11; experiment: Inhibition of p38beta at 1 uM relative to control
[13] = Elimination half life in Sprague-Dawley rat at 2 mg/kg, iv; assay type: ADME, organism-based; set-up: dose 2 mg/kg, route intravenous; conditions: in vivo
Outline: (§3)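 Sprague-Dawley rats given 2 mg/kg intravenously; clearance, volume of distribution and elimination half-life derived from plasma profile.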

[14] = Protein binding in human plasma; assay type: ADME, cell-free; conditions: read-out: PPB (converted)
Outline: (§4)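 Plasma protein binding in rat or human plasma measured by ultrafiltration.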

[15] = test system: Rattus norvegicus; experiment: Antiinflammatory effect in po dosed collagen-induced arthritis Lewis rat model assessed as inhibition of paw swelling administered once a day for 7 days; assay type: functional; outline: as §2
[16] = Volume of distribution in Sprague-Dawley rat at 2 mg/kg, iv; assay type: ADME, organism-based; set-up: dose 2 mg/kg, route intravenous; conditions: in vivo; outline: as §3
[17] = Tmax in Sprague-Dawley rat at 10 mg/kg, po; assay type: ADME, organism-based; set-up: dose 10 mg/kg, route oral; conditions: in vivo; outline: as §1
[18] = test system: Rattus norvegicus; experiment: AUC (0 to 24 hrs) in po dosed collagen-induced arthritis Lewis rat model; assay type: ADME, organism-based; set-up: time < 24 hr, route oral; conditions: in vivo; outline: as §2
[19] = target: T1, Mitogen-activated protein kinase 14; experiment: Inhibition of p38alpha at 1 uM relative to control
[20] = test system: Liver microsomes; experiment: Metabolic stability in human liver microsomes assessed per mg of protein by LCMS in presence of NADPH; assay type: ADME, Microsome
Outline: (§5)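 Test article 1 µM incubated with rat or human liver microsomes (0.1 mg/mL) in 66.67 mM potassium phosphate pH 7.4; NADPH 1 mM started reaction, blank without NADPH; stopped at 10 min with acetonitrile/0.05% formic acid; remaining parent quantified by LCMS; triplicates.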

[21] = target: T5, Mast/stem cell growth factor receptor Kit (Homo sapiens, UniProt P10721); experiment: Inhibition of c-KIT at 1 uM relative to control
T5 sequence (P10721 whole entry): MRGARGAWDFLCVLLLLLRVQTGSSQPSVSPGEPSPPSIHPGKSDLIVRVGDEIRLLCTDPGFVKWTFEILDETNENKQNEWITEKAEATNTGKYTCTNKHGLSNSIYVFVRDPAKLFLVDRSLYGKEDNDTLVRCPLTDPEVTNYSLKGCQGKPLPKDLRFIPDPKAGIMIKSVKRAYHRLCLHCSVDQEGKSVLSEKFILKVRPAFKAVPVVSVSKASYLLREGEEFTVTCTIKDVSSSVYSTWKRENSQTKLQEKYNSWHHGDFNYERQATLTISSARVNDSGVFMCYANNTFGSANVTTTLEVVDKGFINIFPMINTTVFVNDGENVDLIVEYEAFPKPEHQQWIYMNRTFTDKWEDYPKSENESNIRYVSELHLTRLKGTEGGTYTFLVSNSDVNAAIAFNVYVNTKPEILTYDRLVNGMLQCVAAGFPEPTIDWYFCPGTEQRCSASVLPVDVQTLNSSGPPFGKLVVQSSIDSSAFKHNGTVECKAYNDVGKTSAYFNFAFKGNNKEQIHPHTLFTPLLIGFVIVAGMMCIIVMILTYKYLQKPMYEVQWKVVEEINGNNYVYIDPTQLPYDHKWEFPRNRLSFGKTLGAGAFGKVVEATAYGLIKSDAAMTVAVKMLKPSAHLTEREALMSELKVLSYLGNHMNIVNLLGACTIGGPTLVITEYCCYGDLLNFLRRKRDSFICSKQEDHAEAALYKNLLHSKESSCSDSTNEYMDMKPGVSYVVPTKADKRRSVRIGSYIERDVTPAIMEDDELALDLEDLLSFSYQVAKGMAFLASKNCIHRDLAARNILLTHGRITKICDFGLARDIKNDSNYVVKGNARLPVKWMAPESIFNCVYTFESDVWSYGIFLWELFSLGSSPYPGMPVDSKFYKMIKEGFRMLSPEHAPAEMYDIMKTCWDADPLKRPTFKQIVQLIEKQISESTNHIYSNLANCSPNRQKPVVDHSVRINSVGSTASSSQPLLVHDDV

[22] = Protein binding in Sprague-Dawley rat plasma; assay type: ADME, cell-free; conditions: read-out: PPB (converted); outline: as §4
[23] = target: Voltage-gated inwardly rectifying potassium channel KCNH2 (Homo sapiens, UniProt Q12809); experiment: Inhibition of human ERG by manual electrophysiology
Chain of Voltage-gated inwardly rectifying potassium channel KCNH2 (Q12809 whole entry): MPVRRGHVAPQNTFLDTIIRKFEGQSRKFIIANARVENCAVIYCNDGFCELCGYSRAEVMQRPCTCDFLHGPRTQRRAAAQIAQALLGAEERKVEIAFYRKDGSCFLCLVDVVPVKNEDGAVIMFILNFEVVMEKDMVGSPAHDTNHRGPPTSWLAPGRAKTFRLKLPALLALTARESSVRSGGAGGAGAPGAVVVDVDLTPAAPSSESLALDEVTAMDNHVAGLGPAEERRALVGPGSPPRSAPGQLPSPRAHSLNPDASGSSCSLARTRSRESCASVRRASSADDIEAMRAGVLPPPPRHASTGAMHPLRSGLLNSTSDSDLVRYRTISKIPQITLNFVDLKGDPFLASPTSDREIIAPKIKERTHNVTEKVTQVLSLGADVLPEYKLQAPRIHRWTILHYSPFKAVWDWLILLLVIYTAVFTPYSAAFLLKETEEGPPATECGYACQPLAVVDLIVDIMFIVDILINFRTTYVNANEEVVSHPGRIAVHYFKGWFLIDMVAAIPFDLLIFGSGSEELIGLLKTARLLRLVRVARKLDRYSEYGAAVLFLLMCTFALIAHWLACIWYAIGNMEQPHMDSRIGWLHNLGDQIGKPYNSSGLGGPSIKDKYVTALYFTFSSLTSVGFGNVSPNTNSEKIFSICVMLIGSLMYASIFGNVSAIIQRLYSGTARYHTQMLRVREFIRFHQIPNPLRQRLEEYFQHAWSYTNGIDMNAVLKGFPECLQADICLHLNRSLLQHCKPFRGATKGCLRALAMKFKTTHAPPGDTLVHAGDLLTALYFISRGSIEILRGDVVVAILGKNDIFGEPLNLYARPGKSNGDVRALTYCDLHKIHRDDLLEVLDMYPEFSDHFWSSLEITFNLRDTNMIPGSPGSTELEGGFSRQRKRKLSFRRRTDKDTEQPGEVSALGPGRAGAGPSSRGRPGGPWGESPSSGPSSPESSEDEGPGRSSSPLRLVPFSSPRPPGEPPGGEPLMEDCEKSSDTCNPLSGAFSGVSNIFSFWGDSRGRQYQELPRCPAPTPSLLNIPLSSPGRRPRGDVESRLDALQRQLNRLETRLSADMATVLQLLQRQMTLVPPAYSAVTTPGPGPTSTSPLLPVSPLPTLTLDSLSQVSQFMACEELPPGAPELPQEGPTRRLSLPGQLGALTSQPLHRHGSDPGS

[24] = test system: Liver microsomes; experiment: Metabolic stability in Sprague-Dawley rat liver microsomes assessed per mg of protein by LCMS in presence of NADPH; assay type: ADME, Microsome; outline: as §5
[25] = target: T4, Platelet-derived growth factor receptor beta; experiment: Inhibition of PDGFRbeta at 1 uM relative to control
[26] = Concentration of drug level in po dosed collagen-induced arthritis Lewis rat model after 24hrs; assay type: ADME, organism-based; conditions: in vivo, read-out: Drug uptake; outline: as §2
[27] = target: T5, Mast/stem cell growth factor receptor Kit; experiment: Inhibition of c-KIT

Compound: Cc1ccccc1-c1nncc2cc(-c3c(C)ccc4c(NC5CC5)noc34)ccc12
Ki [1]: 0.4 nM | IC50 [2]: 3.3 nM | IC50 [3]: 1800 nM | IC50 [4]: > 25000 nM | IC50 [5]: 0.4 nM

Compound: CC[C@H](C)Nc1nncc2cc(-c3c(C)ccc4c(NC)noc34)ccc12
Ki [1]: 0.2 nM | IC50 [2]: 2.1 nM | IC50 [3]: > 25000 nM | IC50 [5]: 1.3 nM

Compound: CNc1noc2c(-c3ccc4c(NC(C)C)nncc4c3)c(C)ccc12
Ki [1]: 0.5 nM | IC50 [2]: 2.2 nM | IC50 [3]: > 25000 nM | IC50 [5]: 0.7 nM

Compound: Cc1ccc2c(N)nsc2c1-c1ccc2c(N3CCOC[C@@H]3C)nncc2c1
Ki [1]: 2 nM | IC50 [2]: 50 nM | IC50 [3]: 4000 nM | IC50 [5]: 29 nM

Compound: Cc1ccc2c(N)n[nH]c2c1-c1ccc2c(N3CCOC[C@@H]3C)nncc2c1
Ki [1]: 16 nM | IC50 [2]: 153 nM | IC50 [5]: 120 nM

Compound: CC(C)Nc1noc2c(-c3ccc4c(N5CCOC[C@@H]5C)nncc4c3)c(Cl)ccc12
Ki [1]: 0.4 nM | IC50 [2]: 15 nM | IC50 [3]: 4500 nM | IC50 [5]: 3.6 nM

Compound: CNc1noc2c(-c3ccc4c(C(C)C)nncc4c3)c(C)ccc12
Ki [1]: 1.1 nM | IC50 [2]: 3.4 nM | IC50 [3]: > 25000 nM | IC50 [5]: 1.1 nM

Compound: CNc1noc2c(-c3ccc4c(OC(C)C)nncc4c3)c(C)ccc12
Ki [1]: 0.4 nM | IC50 [2]: 7 nM | IC50 [3]: > 25000 nM | IC50 [5]: 0.7 nM

Compound: Cc1ccc2c(NC3CC3)noc2c1-c1ccc2c(NC(C)C)nncc2c1
Ki [1]: 0.5 nM | IC50 [2]: 0.7 nM | IC50 [3]: 5600 nM | IC50 [4]: > 25000 nM | IC50 [5]: 0.4 nM

Compound: CC(=O)N1CCN(c2nncc3cc(-c4c(C)ccc5c(NC6CC6)noc45)ccc23)[C@@H](C)C1
Ki [1]: 0.8 nM | IC50 [2]: 1.4 nM | IC50 [4]: > 25000 nM | IC50 [5]: 0.8 nM

Compound: CNc1noc2c(-c3ccc4c(N5CCOC[C@@H]5C)nncc4c3)c(Cl)ccc12
Ki [1]: 0.2 nM | IC50 [2]: 3.3 nM | IC50 [3]: 6000 nM | IC50 [5]: 1.3 nM

Second part, led by results:

Ki [1]: 0.3 nM | IC50 [2]: 5.2 nM | IC50 [3]: 12000 nM | IC50 [5]: 3.6 nM
Compound: Cc1ccc2c(N)noc2c1-c1ccc2c(N3CCOC[C@@H]3C)nncc2c1

Ki [1]: 0.3 nM | IC50 [2]: 4.5 nM | IC50 [3]: > 25000 nM | IC50 [5]: 1 nM
Compound: CNc1noc2c(-c3ccc4c(N5CCOC[C@H]5C)nncc4c3)c(C)ccc12

Ki [1]: 0.7 nM | IC50 [2]: 1.3 nM | IC50 [3]: 5600 nM | IC50 [4]: > 25000 nM | IC50 [5]: 0.6 nM
Compound: Cc1ccc2c(NC3CC3)noc2c1-c1ccc2c(N3CCOC[C@@H]3C)nncc2c1

Ki [1]: 0.6 nM | IC50 [2]: 2 nM | IC50 [3]: > 25000 nM | IC50 [5]: 0.7 nM
Compound: CC(=O)Nc1noc2c(-c3ccc4c(N5CCOC[C@@H]5C)nncc4c3)c(C)ccc12

Ki [1]: 0.3 nM | IC50 [2]: 2 nM | IC50 [3]: 10000 nM | IC50 [5]: 0.4 nM
Compound: CCNc1noc2c(-c3ccc4c(N5CCOC[C@@H]5C)nncc4c3)c(C)ccc12

Cmax [6]: 1040 ng/mL | Ki [7]: 1.8 nM | Ki [1]: 0.4 nM | Activity [8]: Not Active | Cmax [9]: 7 nM | IC50 [10]: 830 nM | F [11]: 67% | IC50 [2]: 3.3 nM | inhibition [12]: < 50% | half-life [13]: 2.8 h | IC50 [3]: > 25000 nM | fraction unbound [14]: 0.08 | Vd [16]: 2.4 L/kg | Tmax [17]: 1.7 h | AUC [18]: 0.0224 µM·h | IC50 [5]: 0.4 nM | inhibition [19]: < 50% | Stability [20]: 132 µL/min | inhibition [21]: < 50% | fraction unbound [22]: 0.1 | Stability [24]: 120 µL/min | inhibition [25]: < 50% | concentration at 24 h [26]: 0.3 nM | IC50 [27]: 1600 nM
Compound: CNc1noc2c(-c3ccc4c(N5CCOC[C@@H]5C)nncc4c3)c(C)ccc12
Activity [15]: Dose-dependent effect | ED50 ([15]; 168 h): 0.05 mg/kg | IC50 [23]: 13000 nM
